Test results from ChEMBL document CHEMBL1151446, “The PhoQ-activating potential of antimicrobial peptides contributes to antimicrobial efficacy and is predictive of the induction of bacterial resistance” (2007).
≈ marks a conversion by molar mass, not a printed value. Calls of active or inactive are those of the source. The calls are words filed in the database; no cut-off is given here. Where a SMILES comes first, the peptide text is derived from it.

Assays:
[1] = system: Salmonella enterica subsp. enterica; assay: Antibacterial activity against bacterial sensory kinase PhoQ deficient Salmonella enterica serovar Typhimurium CS009 after 16 hrs by modified twofold broth microdilution method; format: functional, Salmonella enterica subsp. enterica serovar Typhimurium; conditions: CS009, 16 h
Method in brief: (§1)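 Broth microdilution MBC assay: 5 × 10^5 bacteria/ml in LB with a linear gradient of peptide concentrations. Peptide dilutions were made fresh in 0.2% BSA, 0.01% acetic acid and added after the inoculum. Plates were incubated at 37°C for 16 h, then spotted onto LB agar. MBC was the lowest concentration with no growth, averaged over at least three trials.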

[2] = system: Salmonella enterica subsp. enterica; assay: Antibacterial activity against wild type Salmonella enterica serovar Typhimurium ATCC 14028 after 16 hrs by modified twofold broth microdilution method; format: functional, Salmonella enterica subsp. enterica serovar Typhimurium; conditions: ATCC 14028, 16 h; method in brief: as §1
[3] = system: Salmonella enterica subsp. enterica; assay: Antibacterial activity against bacterial sensory kinase PhoP deficient Salmonella enterica serovar Typhimurium CS053 after 16 hrs by modified twofold broth microdilution method; format: functional, Salmonella enterica subsp. enterica serovar Typhimurium; conditions: CS053, 16 h; method in brief: as §1
[4] = system: Salmonella enterica subsp. enterica; assay: Antibacterial activity against bacterial sensory kinase PhoQ deficient Salmonella enterica serovar Typhimurium expressing PhoPQ operon after 16 hrs by modified twofold broth microdilution method; format: functional, Salmonella enterica subsp. enterica serovar Typhimurium; method in brief: as §1
[5] = system: Salmonella enterica subsp. enterica; assay: Antibacterial activity against bacterial sensory kinase PhoQ deficient Salmonella enterica serovar Typhimurium CS009 assessed as PhoQ-activating potential after 16 hrs by modified twofold broth microdilution method relative to wild type Salmonella enterica serovar Typhimurium ATCC 14028; format: functional, Salmonella enterica subsp. enterica serovar Typhimurium
Method in brief: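 PAP was calculated as MBC against wild-type ATCC 14028 minus MBC against PhoQ mutant CS009. Both MBCs came from the broth microdilution assay: 5 × 10^5 bacteria/ml in LB, 37°C for 16 h, spotting onto LB agar, no-growth endpoint, averaged over at least three trials.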

[6] = target: T1, Virulence sensor histidine kinase PhoQ (Salmonella typhimurium (strain LT2 / SGSC1412 / ATCC 700720)) (UniProt P0DM80); assay: Activation of PhoQ in Salmonella enterica serovar Typhimurium CS102 expressing PhoN fusion protein assessed as initiation of acid phosphatase reporter enzyme expression at 1 ug/ml in presence of 1 mM magnesium; conditions: Salmonella enterica subsp. enterica serovar Typhimurium
T1 sequence (whole entry): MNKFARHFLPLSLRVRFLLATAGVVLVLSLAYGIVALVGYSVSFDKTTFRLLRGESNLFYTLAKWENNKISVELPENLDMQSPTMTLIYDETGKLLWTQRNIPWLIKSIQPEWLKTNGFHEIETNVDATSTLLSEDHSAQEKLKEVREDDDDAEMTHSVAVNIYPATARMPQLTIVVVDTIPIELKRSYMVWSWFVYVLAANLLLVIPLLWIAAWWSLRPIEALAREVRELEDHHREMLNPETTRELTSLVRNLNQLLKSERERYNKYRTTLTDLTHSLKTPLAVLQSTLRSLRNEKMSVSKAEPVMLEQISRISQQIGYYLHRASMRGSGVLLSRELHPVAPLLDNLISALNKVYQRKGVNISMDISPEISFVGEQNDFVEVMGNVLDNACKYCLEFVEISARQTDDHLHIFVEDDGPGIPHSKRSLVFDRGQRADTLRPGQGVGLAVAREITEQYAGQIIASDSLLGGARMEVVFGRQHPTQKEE
Method in brief: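 PhoPQ reporter strain CS102 (PhoQ-regulated acid phosphatase PhoN fusion) incubated in LB with peptide at 1 μg/ml plus 1 mM magnesium; acid phosphatase activity measured. Reference conditions were 50 μM MgCl2 (activating) and 5 mM MgCl2 (repressive). Mean of three replicate experiments.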

[7] = system: Salmonella enterica subsp. enterica; assay: Antibacterial activity against bacterial sensory kinase PhoQ deficient Salmonella enterica serovar Typhimurium CS009 assessed as direct antimicrobial activity after 16 hrs by modified twofold broth microdilution method; format: functional, Salmonella enterica subsp. enterica serovar Typhimurium; method in brief: as §1
[8] = system: Salmonella enterica subsp. enterica; assay: (§2) Antibacterial activity against wild type Salmonella enterica serovar Typhimurium ATCC 14028 preincubated till 4 hrs at dosing schedule of 1 ug/ml at time zero, 1 ug/ml at 1st hr, 2 ug/ml at 2nd hr and final 4 ug/ml at 3rd hr assessed as increase in minimum bactericidal concentration measured after 16 hrs by modified twofold broth microdilution method in presence of 1 mM Mg2+ relative to naive unadapted bacteria; format: functional, Salmonella enterica subsp. enterica serovar Typhimurium
[9] = system: Salmonella enterica subsp. enterica; assay: Antibacterial activity against wild type Salmonella enterica serovar Typhimurium ATCC 14028 assessed as direct antimicrobial activity after 16 hrs by modified twofold broth microdilution method; format: functional, organism-based
[10] = system: Salmonella enterica subsp. enterica; assay: Antibacterial activity against bacterial sensory kinase PhoP deficient Salmonella enterica serovar Typhimurium CS053 assessed as direct antimicrobial activity after 16 hrs by modified twofold broth microdilution method; format: functional, organism-based; method in brief: as §1
[11] = system: Salmonella enterica subsp. enterica; assay: as §2, with “hr” for “hr assessed as increase in minimum bactericidal concentration”, “Mg2+” for “Mg2+ relative to naive unadapted bacteria”; format: functional, organism-based
[12] = system: Salmonella enterica subsp. enterica; assay: Antibacterial activity against bacterial sensory kinase PhoQ deficient Salmonella enterica serovar Typhimurium CS009 by modified twofold broth microdilution method; format: functional, Salmonella enterica subsp. enterica serovar Typhimurium
[13] = system: Salmonella enterica subsp. enterica; assay: Antibacterial activity against wild type Salmonella enterica serovar Typhimurium ATCC 14028 by modified twofold broth microdilution method; format: functional, Salmonella enterica subsp. enterica serovar Typhimurium

| Molecule | MBC [1] | MBC [2] | MBC [3] | MBC [4] | Activity [5] | Activity [6] | Activity [7] | fold change (FC) [8] | Activity [9] | Activity [10] | Activity [11] | MIC [12] | MIC [13] |
| --- | --- | --- | --- | --- | --- | --- | --- | --- | --- | --- | --- | --- | --- |
| CC(C)C[C@H](NC(=O)[C@H](CCCCN)NC(=O)[C@H](CCC(N)=O)NC(=O)[C@H](CC(N)=O)NC(=O)[C@H](CC(C)C)NC(=O)[C@H](CC(=O)O)NC(=O)[C@H](CCC(=O)O)NC(=O)[C@@H]1CCCN1C(=O)[C@@H](NC(=O)[C@H](C)NC(=O)CN)[C@@H](C)O)C(=O)N[C@@H](CO)C(N)=O (H-GATPEDLNQKLS-NH2) | > 500 µg/mL | > 500 µg/mL | > 500 µg/mL | > 500 µg/mL |  |  |  |  |  |  |  |  |  |
| CC[C@H](C)[C@H](NC(=O)[C@H](CCCCN)NC(=O)[C@@H](NC(=O)[C@@H](NC(=O)[C@H](CCCNC(=N)N)NC(=O)[C@H](C)NC(=O)[C@H](CC(C)C)NC(=O)[C@@H](N)CCCNC(=N)N)[C@@H](C)CC)C(C)C)C(=O)N[C@@H](CCCNC(=N)N)C(=O)N[C@H](C(=O)N[C@@H](C)C(=O)N[C@@H](CCCNC(=N)N)C(N)=O)C(C)C (H-RLARIVKIRVAR-NH2) | 13.1 µg/mL (≈ 9.04 µM) | 68.8 µg/mL (≈ 47.5 µM) | 13.3 µg/mL (≈ 9.17 µM) | 69 µg/mL (≈ 47.6 µM) | 55.7 µg/mL | Active | 13.1 µg/mL | <=10 |  |  |  |  |  |
| CC[C@H](C)[C@H](NC(=O)[C@H](CCCNC(=N)N)NC(=O)[C@H](C)NC(=O)[C@H](CC(C)C)NC(=O)[C@@H](N)CCCNC(=N)N)C(=O)N[C@H](C(=O)N1CCC[C@H]1C(=O)N[C@H](C(=O)N[C@@H](CCCNC(=N)N)C(=O)N[C@H](C(=O)N[C@@H](C)C(=O)N[C@@H](CCCNC(=N)N)C(N)=O)C(C)C)[C@@H](C)CC)C(C)C (H-RLARIVPIRVAR-NH2) | 46.7 µg/mL (≈ 32.9 µM) | > 500 µg/mL | 45.4 µg/mL (≈ 32 µM) | > 500 µg/mL |  | Active | 46.7 µg/mL |  | inactive | inactive |  |  |  |
| CC[C@H](C)[C@H](NC(=O)[C@H](CCCNC(=N)N)NC(=O)[C@H](C)NC(=O)[C@H](CC(C)C)NC(=O)[C@@H](N)CCCNC(=N)N)C(=O)N[C@H](C(=O)N[C@H](C(=O)N[C@H](C(=O)N[C@@H](CCCNC(=N)N)C(=O)N[C@H](C(=O)N[C@@H](C)C(=O)NCC(N)=O)C(C)C)[C@@H](C)CC)C(C)C)C(C)C (H-RLARIVVIRVAG-NH2) | 8.6 µg/mL (≈ 6.51 µM) | 31.4 µg/mL (≈ 23.8 µM) | 10.1 µg/mL (≈ 7.64 µM) | 34 µg/mL (≈ 25.7 µM) | 22.8 µg/mL | Active | 8.6 µg/mL |  |  |  |  |  |  |
| CC[C@H](C)[C@H](NC(=O)[C@H](CCCNC(=N)N)NC(=O)[C@H](C)NC(=O)[C@H](CC(C)C)NC(=O)[C@@H](N)CCCNC(=N)N)C(=O)N[C@H](C(=O)N[C@H](C(=O)N[C@H](C(=O)N[C@@H](CCCNC(=N)N)C(=O)N[C@H](C(=O)N[C@@H](C)C(=O)N[C@@H](CCCNC(=N)N)C(N)=O)C(C)C)[C@@H](C)CC)C(C)C)C(C)C (H-RLARIVVIRVAR-NH2) | 6.2 µg/mL (≈ 4.36 µM) | 32.8 µg/mL (≈ 23.1 µM) | 6.5 µg/mL (≈ 4.57 µM) | 42.5 µg/mL (≈ 29.9 µM) |  | Active | 6.2 µg/mL |  |  |  |  |  |  |
| CC[C@H](C)[C@H](NC(=O)[C@H](CCCNC(=N)N)NC(=O)[C@H](CCCNC(=N)N)NC(=O)[C@H](CC(C)C)NC(=O)[C@@H](N)CCCNC(=N)N)C(=O)N[C@H](C(=O)N[C@H](C(=O)N[C@H](C(=O)N[C@@H](CCCNC(=N)N)C(=O)N[C@H](C(=O)N[C@@H](C)C(=O)N[C@@H](CCCNC(=N)N)C(N)=O)C(C)C)[C@@H](C)CC)C(C)C)C(C)C (H-RLRRIVVIRVAR-NH2) | 4.2 µg/mL (≈ 2.79 µM) | 11.5 µg/mL (≈ 7.64 µM) | 3.8 µg/mL (≈ 2.52 µM) | 30 µg/mL (≈ 19.9 µM) | 7.3 µg/mL | inactive | 4.2 µg/mL |  |  |  | Active |  |  |
| CC[C@H](C)[C@H](NC(=O)[C@H](CCCNC(=N)N)NC(=O)[C@H](Cc1c[nH]c2ccccc12)NC(=O)[C@H](CCCNC(=N)N)NC(=O)[C@@H](N)CCCNC(=N)N)C(=O)N[C@H](C(=O)N[C@H](C(=O)N[C@H](C(=O)N[C@@H](CCCNC(=N)N)C(=O)N[C@H](C(=O)N[C@@H](CCCNC(=N)N)C(=O)N[C@@H](CCCNC(=N)N)C(N)=O)C(C)C)[C@@H](C)CC)C(C)C)C(C)C (H-RRWRIVVIRVRR-NH2) | 5.7 µg/mL (≈ 3.43 µM) | 10 µg/mL (≈ 6.01 µM) | 6.4 µg/mL (≈ 3.85 µM) | 19 µg/mL (≈ 11.4 µM) | 34.3 µg/mL | inactive | 5.7 µg/mL |  |  |  |  |  |  |
| CC1(C)S[C@@H]2[C@H](NC(=O)[C@H](N)c3ccccc3)C(=O)N2[C@H]1C(=O)O [AMPICILLIN] |  |  |  |  |  |  |  |  |  |  |  | 8 µg/mL (≈ 22.9 µM) | 10 µg/mL (≈ 28.6 µM) |
| CC1(C)S[C@@H]2[C@H](NC(=O)C(C(=O)O)c3ccccc3)C(=O)N2[C@H]1C(=O)O (stereo not given in full) [CARBENICILLIN] |  |  |  |  |  |  |  |  |  |  |  | 8 µg/mL (≈ 21.1 µM) | 10 µg/mL (≈ 26.4 µM) |
| CCn1cc(C(=O)O)c(=O)c2ccc(C)nc21 [NALIDIXIC ACID] |  |  |  |  |  |  |  |  |  |  |  | 3 µg/mL (≈ 12.9 µM) | 3 µg/mL (≈ 12.9 µM) |
| CN(C)[C@@H]1C(O)=C(C(N)=O)C(=O)[C@@]2(O)C(O)=C3C(=O)c4c(O)cccc4[C@@](C)(O)[C@H]3C[C@@H]12 [TETRACYCLINE] |  |  |  |  |  |  |  |  |  |  |  | 3 µg/mL (≈ 6.75 µM) | 3 µg/mL (≈ 6.75 µM) |
| COc1cc(Cc2cnc(N)nc2N)cc(OC)c1OC [TRIMETHOPRIM] |  |  |  |  |  |  |  |  |  |  |  | 1 µg/mL (≈ 3.44 µM) | 1 µg/mL (≈ 3.44 µM) |
| GENTAMICIN |  |  |  |  |  |  |  |  |  |  |  | 16 µg/mL | 16 µg/mL |
